hK5 inh – inhibitors of human kallikrein 5; recombinant hK5, fluorogenic AMC substrate cleavage; inhibition, % at 5 µM; actives 0.59% (n = 210,000);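 active = inhibition of 40% or more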;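 also: 0% = enzyme controls without compound and 100% = no-enzyme blanks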
Target sequence (Q9Y337 67-293 limits assumed): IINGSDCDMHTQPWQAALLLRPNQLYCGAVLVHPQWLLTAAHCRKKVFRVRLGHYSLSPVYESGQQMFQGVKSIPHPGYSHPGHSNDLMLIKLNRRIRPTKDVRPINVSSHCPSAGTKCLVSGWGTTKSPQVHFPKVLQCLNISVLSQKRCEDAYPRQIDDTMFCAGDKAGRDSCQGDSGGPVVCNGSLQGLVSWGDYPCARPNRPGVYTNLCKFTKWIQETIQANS
FXIIa inh 1536 – blocks human coagulation factor XIIa protease activity; P00748; purified FXIIa, Boc-QGR-AMC fluorogenic substrate, 2 h; inhibition, % at 5 µM; actives 0.3% (n = 220,000); AID 800; in the data active = inhibition above about 40%;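 also: 0% = enzyme with no compound and 100% = blank without enzyme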
Furin inh – inhibitors of human furin; P09958; purified furin, fluorogenic substrate cleavage; inhibition, % at 20 µM or 30 µM; actives 0.061% (n = 220,000); in the data active = inhibition above about 25%
Thrombin inh – blocks human thrombin protease activity | P00734 | alpha-thrombin, Boc-VPR-AMC fluorogenic substrate cleavage | inhibition, % at 5 µM | actives 0.26% (n = 220,000) | AID 1046;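 active = inhibition at or above 40%; inactive = inhibition below 40%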;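 also: 0% = enzyme with no compound and 100% = wells without enzyme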
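Material: human alpha-thrombin enzyme / Medium: pH 7.5 Tris (50 mM) with NaCl 150 mM, Tween 20 0.05% / Compound: single-point dosing at 5 µM, 0.2% DMSO / Incubation: enzyme reaction carried out at room temperature / Detection: AMC fluorescence, 355/460 nm / Read-out basis: percent inhibition scaled between no-compound controls and no-enzyme blanks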
FXIa inh 1536 – blocks human coagulation factor XIa protease activity; P03951; purified FXIa, Boc-Glu-Ala-Arg-AMC fluorogenic substrate; inhibition, % at 5 µM; actives 0.14% (n = 220,000); AID 798;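 active = inhibition of at least 40%; inactive = inhibition below 40%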;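 also: fluorescence of freed AMC excited at 355 nm; 0% = enzyme without compound and 100% = no enzyme blank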
* hit, by the source's call; / = no result given. Hits are enriched below; roughly 1.1% of the tested compounds scored in any of these assays.

SMILES	hK5 inh	FXIIa inh 1536	Furin inh	Thrombin inh	FXIa inh 1536
Cc1cc(Cl)c(S(=O)(=O)N2CCCCCC2)cc1OCC(N)=O	41*	13	-21	32	9
O=C(Nc1nc(-c2ccccc2)cs1)c1ccc(S(=O)(=O)N2CCc3ccccc32)cc1	-9	15	1	-2	59*
CC(=O)N=c1n(C)c2ccccc2n1CCOc1ccccc1	-15	7	-27	-2	19
CCCCCCCc1c(O)nc(SCCN(C)C)[nH]c1=O	21	33	-6	7	69*
COC(=O)c1[nH]c2cc(OC)ccc2c1NC(=O)CCN1CCCCC1	31	28	34*	14	45*
CC(/C=N/NC(=O)c1cc(-c2cccn2C)n[nH]1)=C\c1ccccc1	57*	36	-7	21	53*
C=CCNC(=O)c1ccccc1NC(=O)c1ccc(Cl)c(S(=O)(=O)Nc2ccccc2)c1	-6	9	-16	-1	-2
COCCn1c(SCc2c(F)cccc2Cl)nc2c1c(=O)[nH]c(=O)n2C	-28	4	-12	3	6
O=C(Nc1ccccc1Cl)c1ccccc1Cl	-6	13	-16	3	5
O=C(O)CNC(=O)C12CC3CC(CC(Cl)(C3)C1)C2	1	3	-18	-4	-1
Cc1ccc(S(=O)(=O)N/N=C\c2cn(-c3ccccc3)nc2-c2ccccc2)cc1	-5	5	-3	-1	-1
Cc1cccc(NC(=S)N(CCN2CCOCC2)Cc2ccccc2F)c1	-5	-8	-27	-8	-2
CCN(CC)S(=O)(=O)c1ccc(Cl)c(C(=O)Oc2cccc(-c3cnc4ccccc4n3)c2)c1	56*	13	-5	8	3
CC(/C=N/NC(=O)c1ccco1)=C\c1ccccc1	-6	6	-9	-8	-2
CC(C)CC(=O)Nc1cccc(C(=O)Nc2ccccc2C(=O)O)c1	-21	0	-12	-3	-17
Cc1cc(C)c(S(=O)(=O)ON2C(=O)c3ccccc3C2=O)cc1C	29	38	-5	56*	72*
COc1ccc2nc(NC(=O)C3COc4ccccc4O3)sc2c1 (stereo not given)	-8	11	-18	-6	0
COc1cc(/C=c2\s/c(=C\C(=O)C(C)(C)C)[nH]c2=O)cc(OC)c1OC	47*	29	3	34	35
CC1=C(C(=O)Nc2ccc(C)cc2)C(c2ccc(C)o2)C2=C(CC(C)(C)CC2=O)N1 (stereo not given)	-10	45*	-16	-5	23
CC1CCC(C(C)C)C(OCC(O)CNC(C)C)C1 (stereo not given)	0	6	-19	-2	-1
OC(CN1C2=NCCN2c2ccccc21)c1ccccc1 (stereo not given)	-5	24	-28	2	4
COc1ccc(NC(=O)CSc2nncn2C)cc1OC	-7	14	27*	7	5
CC1=C(C(=O)OCCOc2ccccc2)C(c2ccc(C)o2)C2=C(CC(C)(C)CC2=O)N1 (stereo not given)	-11	10	-12	-4	-2
CCn1cc(C(=O)NCc2ccco2)c(=O)c2cc(S(=O)(=O)N3CCCC3)ccc21	1	10	-23	83*	3
O=C(COC(=O)CNC(=O)c1sc2ccccc2c1Cl)Nc1c(Cl)cc(Cl)cc1Cl	-10	3	-7	-3	6
SMILES	hK5 inh	FXIIa inh 1536	Furin inh	Thrombin inh	FXIa inh 1536
COc1cc(NC(=O)C/C(C)=N/NC(=O)C(OC)c2ccccc2)c(OC)cc1Cl (stereo not given)	-13	7	-17	-10	1
O=c1[nH]nc(Cc2ccc(Cl)cc2Cl)c2ccccc12	3	-5	-24	0	3
CCOc1cc(/C=N/n2cnnc2)cc(Br)c1O	6	43*	-6	2	24
Cc1cc2c(c(=O)n1C)C(Cc1ccccc1)C(C#N)=C(N)O2 (stereo not given)	11	45*	-21	-2	14
Cn1c(C(=O)N2CCN(c3ncccn3)CC2)cc2c(=O)n(C)c3ccccc3c21	46*	32	-14	0	4
O=C(Oc1ccc(Cl)c2cccnc12)c1ccco1	-4	52*	-18	-3	-5
N#Cc1c[nH]n2c(=O)c3c(nc12)CCC3	-5	2	-29	-4	-4
COC(=O)C1=C(C(=O)OC)[C@@H]2Nc3ccccc3[C@@]23C[C@@H](C(=O)OC)N(C(C)=O)C3=N1	-2	5	-14	-3	0
O=C(CCc1ccc(O)cc1)N/N=C/c1coc2ccccc2c1=O	0	8	-15	58*	2
Brc1c(C[n+]2ccccc2)nc2ccccn12	24	53*	-5	33	25
COc1ccc(Cl)cc1NC(=S)NCc1ccco1	-3	15	-18	3	-1
COc1ccccc1N1CCN(C(=O)CNC(=O)c2cn(-c3ccccc3OC)c(=O)c3ccccc23)CC1	2	9	-33	101*	-1
Cc1ccc(CNC(=O)C2CC(=O)N(c3ccc(OCC(=O)N4CCCC4)cc3)C2)cc1 (stereo not given)	-4	18	-22	5	9
COc1cccc(Nc2nc(N)nc(CCl)n2)c1	-5	-2	9	-15	-5
CS(=O)(=O)c1ccc2nc(NC(=O)C3COc4ccccc4O3)sc2c1 (stereo not given)	156*	17	-19	18	3
Nc1c(C(=O)Nc2ccc(Cl)c(Cl)c2)sc2nc(-c3cccnc3)ccc12	48*	11	4	4	9
CCCN(CCC)C(=O)Cn1ccc(=N)c2ccccc21	46*	16	-5	34	3
Cc1ccc(NC(=O)CN2C(=O)S/C(=C\C(=O)Nc3ccc(Cl)cc3)C2=O)cc1	45*	4	-3	10	4
COc1cc(S(=O)(=O)N2CCN=C2c2ccccc2)ccc1F	-3	12	-7	3	-8
CC(=O)c1c(C)[nH]c(C(=O)OC(C)C(=O)Nc2cc(S(=O)(=O)N3CCCCC3)ccc2Cl)c1C (stereo not given)	-16	9	-6	-11	-5
COc1ccc(OC)c(C(C)NC(=O)c2ccco2)c1 (stereo not given)	0	22	-15	-8	15
CCCCCOC(=O)Nc1nnc(CCCCC)s1	-21	47*	-5	-8	4
O=C(COc1ccc(Cl)cc1)Nc1nnc(C2=COCCO2)o1	1	12	-20	-6	-1
O=C(Nc1cccc(F)c1)C1CC(=O)N(c2ccc(Cl)cc2)C1 (stereo not given)	2	14	-14	1	1
O=C(c1ccc2ccccc2c1)C1CCCN(C(=O)c2noc3c2CCCC3)C1 (stereo not given)	-3	4	-10	-7	13
CCN(CC(=O)Nc1cc(Cl)ccc1C)c1ncnc2sc(C)c(C)c12	-10	23	-30	0	17
N/C(=N\OC(=O)/C=C/c1ccccc1Cl)c1ccncc1	3	10	-22	5	1
CN(C)S(=O)(=O)Oc1ccsc1C(=O)Nc1ccc(Cl)c(Cl)c1	3	42*	-16	-2	13
CC(=O)N1CCN(C2=NC(=O)C(=C3CCCCC3)S2)CC1	-6	6	-17	-1	1
Cc1c(C#N)c(O)n(CCO)c(=O)c1N=Nc1ccc(S(N)(=O)=O)cc1	11	25	10	47*	27
